Values joined by “and” are separate entries in the source; they are usually repeats but may differ in a detail not shown here. Equal values may be shown once.
Tests used:
Type in all cases: functional, cell-based
[1] = target: T1, Solute carrier family 22 member 2 (Rattus norvegicus, UniProt Q9R0W2); assay: TP_TRANSPORTER: inhibition of TEA uptake (in the absence of bicarbonate) (TEA: 20 uM) in OCT2-expressing HEK293 cells
T1 sequence (Q9R0W2 whole entry): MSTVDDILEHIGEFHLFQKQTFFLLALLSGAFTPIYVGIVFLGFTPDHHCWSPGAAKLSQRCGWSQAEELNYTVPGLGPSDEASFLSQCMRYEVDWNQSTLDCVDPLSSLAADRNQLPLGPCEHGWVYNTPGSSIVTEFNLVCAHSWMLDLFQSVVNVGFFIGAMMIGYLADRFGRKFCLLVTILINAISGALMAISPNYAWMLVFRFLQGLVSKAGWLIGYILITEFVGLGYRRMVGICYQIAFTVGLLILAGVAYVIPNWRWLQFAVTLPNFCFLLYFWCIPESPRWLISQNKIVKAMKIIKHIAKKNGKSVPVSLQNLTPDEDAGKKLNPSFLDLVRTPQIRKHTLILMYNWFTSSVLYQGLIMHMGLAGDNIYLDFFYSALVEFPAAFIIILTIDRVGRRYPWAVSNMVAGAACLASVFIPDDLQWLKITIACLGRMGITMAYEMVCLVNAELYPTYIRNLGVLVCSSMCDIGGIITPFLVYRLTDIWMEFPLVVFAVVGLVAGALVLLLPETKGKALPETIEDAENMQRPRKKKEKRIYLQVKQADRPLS
In short: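 Uptake in rOCT1- or rOCT2-expressing stably transfected HEK 293 cells, run in bicarbonate-free Cross-Taggart phosphate buffer, pH 7.4, 25°C. 20 μM [14C]TEA final, 3 s incubation across inhibitor concentrations; ice-cold stopping buffer, centrifugation, washes, scintillation counting. Expressed relative to control uptake without inhibitor; IC50 mean ± S.E.M. of 3–6 experiments.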

[2] = target: T1, Solute carrier family 22 member 2; assay: TP_TRANSPORTER: inhibition of TEA uptake (in the presence of bicarbonate) (TEA: 20 uM) in OCT2-expressing HEK293 cells
In short: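 Stably rOCT1- or rOCT2-transfected HEK 293 cells suspended in bicarbonate (25 mM) Krebs-Henseleit buffer, pH 7.4 set by 95% O2/5% CO2 bubbling, 25°C. […] Percent of uninhibited control; IC50 mean ± S.E.M. of 3–6 experiments.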

[3] = target: T2, Solute carrier family 22 member 1 (Rattus norvegicus, UniProt Q63089); assay: TP_TRANSPORTER: inhibition of TEA uptake (in the presence of bicarbonate) (TEA: 20 uM) in OCT1-expressing HEK293 cells
T2 sequence (Q63089 whole entry): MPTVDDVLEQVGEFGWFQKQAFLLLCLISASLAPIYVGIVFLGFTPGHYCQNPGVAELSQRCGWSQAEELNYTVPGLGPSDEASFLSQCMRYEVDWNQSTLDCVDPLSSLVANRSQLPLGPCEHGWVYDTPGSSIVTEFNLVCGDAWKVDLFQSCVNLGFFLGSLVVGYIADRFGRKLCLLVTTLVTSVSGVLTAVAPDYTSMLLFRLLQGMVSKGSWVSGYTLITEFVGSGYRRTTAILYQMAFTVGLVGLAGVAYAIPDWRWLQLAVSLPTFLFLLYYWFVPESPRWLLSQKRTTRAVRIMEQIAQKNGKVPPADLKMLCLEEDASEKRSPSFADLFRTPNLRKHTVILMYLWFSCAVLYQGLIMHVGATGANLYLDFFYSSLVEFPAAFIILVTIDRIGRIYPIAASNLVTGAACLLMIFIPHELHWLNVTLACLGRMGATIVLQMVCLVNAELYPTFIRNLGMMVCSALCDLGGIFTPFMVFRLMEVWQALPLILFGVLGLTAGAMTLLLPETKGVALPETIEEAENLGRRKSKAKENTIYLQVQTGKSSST
In short: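 Stably rOCT1- or rOCT2-transfected HEK 293 cells suspended in bicarbonate (25 mM) Krebs-Henseleit buffer, pH 7.4 set by 95% O2/5% CO2 bubbling, 25°C.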

[4] = target: T2, Solute carrier family 22 member 1; assay: TP_TRANSPORTER: inhibition of TEA uptake (in the absence of bicarbonate) (TEA: 20 uM) in OCT1-expressing HEK293 cells
In short: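 Uptake in rOCT1- or rOCT2-expressing stably transfected HEK 293 cells, run in bicarbonate-free Cross-Taggart phosphate buffer, pH 7.4, 25°C. 20 μM [14C]TEA final, 3 s incubation across inhibitor concentrations; ice-cold stopping buffer, centrifugation, washes, scintillation counting.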

[5] = target: T2, Solute carrier family 22 member 1; assay: TP_TRANSPORTER: inhibition of Amantadine uptake (in the presence of bicarbonate) (Amantadine: 10 uM) in OCT1-expressing HEK293 cells
In short: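 Rat OCT1 or OCT2 stably transfected HEK 293 cells, grown to 80% confluence, detached and resuspended in KHS (25 mM bicarbonate, pH 7.4, gassed O2/CO2 95%/5%), protein 5–6 mg/ml. […] Highest cyanine863 tested 200 μM. IC50 from 3–6 experiments.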

## NC12CC3CC(CC(C3)C1)C2 [AMANTADINE]
[1]
  IC50: 290 µM
[2]
  IC50: 210 µM
[3]
  IC50: 500 µM
[4]
  IC50: 280 µM

## CC[n+]1c(CC2C=C(C)N=C(c3ccccc3)N2C)ccc2ccccc21 (stereo not drawn) [Cyanine-863]
[1]
  IC50: 1.2 µM
[2]
  IC50: 1 µM
[3]
  IC50: 0.4 µM
[4]
  IC50: 0.45 µM
[5]
  IC50: 89 µM and > 200 µM

## CCN(CC)CCNC(=O)c1ccc(N)cc1 [PROCAINAMIDE]
[1]
  IC50: 215 µM
[2]
  IC50: 90 µM

## C=C[C@H]1C[N@@]2CC[C@H]1C[C@H]2[C@H](O)c1ccnc2ccc(OC)cc12 [QUININE]
[1]
  IC50: 38 µM
[2]
  IC50: 13 µM

— ChEMBL document CHEMBL2074271 (J Pharmacol Exp Ther, 2002)
